Myeloid diff 2 – compounds promoting myeloid differentiation; ER-HoxA9 myeloid progenitors, lysozyme-GFP differentiation, flow cytometry; calls only at 10 µM; hit rate 1% among 360,000;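 active = normalized GFP-positive differentiation at or above the plate's own cutoff, the solvent-only control mean plus 3 SD; inconclusive = no clear call, values can overlap the other calls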;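 note: cells exposed to compound for four days before flow analysis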
TPT1 inh – C. albicans TPT1 enzyme inhibition; recombinant caTPT1, FP RNA substrate dephosphorylation; inhibition, % at 5 µM; hit rate 0.81% among 300,000; AID 1962;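 active = inhibition above the mean of all tested compounds plus 3 SD, set per screening campaign, cut at about 24% in these data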;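 note: plate controls were DMSO alone for no effect and ferristatin control at 100 nM for full effect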
CSN inh – inhibitors of human CSN-mediated cullin deneddylation. Q92905. Purified CSN, SCF-Nedd8-OG deneddylation, fluorescence polarization. inhibition, % at 12.5 µM. hit rate 0.38% among 360,000. AID 651999;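 active = pattern-corrected inhibition above about 35%, with an unprinted fluorescence ratio check between 0.5 and 1.5, limit read from the data, passing the limit was not always enough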;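 note: 0% = enzyme with substrate and 100% = substrate without enzyme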
Target sequence (Q92905 whole entry, looked up, one chain of several): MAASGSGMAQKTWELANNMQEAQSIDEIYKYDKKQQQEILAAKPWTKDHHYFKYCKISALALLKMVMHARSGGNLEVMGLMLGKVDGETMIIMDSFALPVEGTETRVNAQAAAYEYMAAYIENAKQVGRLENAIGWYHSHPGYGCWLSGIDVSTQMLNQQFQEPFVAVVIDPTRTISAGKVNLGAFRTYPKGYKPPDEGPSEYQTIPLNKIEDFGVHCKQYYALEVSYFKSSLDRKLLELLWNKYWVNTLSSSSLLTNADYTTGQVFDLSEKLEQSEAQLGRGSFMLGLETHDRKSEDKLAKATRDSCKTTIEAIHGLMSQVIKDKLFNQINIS
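Test system: Human Csn5 produced in HEK293T cells | Compound: 12.5 µM single point | Times: 90 min, room temperature | Signal: Fluorescence polarization readout | Read-out basis: % inhibition of substrate cleavage by Csn5 | Controls: no-enzyme wells high, enzyme-with-substrate wells low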
Rpn11 inh – blocks the human proteasome subunit Rpn11; human 26S proteasome, Ub4-pepOG fluorescence polarization; 20S core pre-blocked with epoxomicin; inhibition, % at 20 µM; hit rate 0.59% among 360,000; AID 588493;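 active = inhibition at 20 µM, scaled to each plate's controls, above about 33%, limit read from the data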
Target sequence (O00487 whole entry, looked up): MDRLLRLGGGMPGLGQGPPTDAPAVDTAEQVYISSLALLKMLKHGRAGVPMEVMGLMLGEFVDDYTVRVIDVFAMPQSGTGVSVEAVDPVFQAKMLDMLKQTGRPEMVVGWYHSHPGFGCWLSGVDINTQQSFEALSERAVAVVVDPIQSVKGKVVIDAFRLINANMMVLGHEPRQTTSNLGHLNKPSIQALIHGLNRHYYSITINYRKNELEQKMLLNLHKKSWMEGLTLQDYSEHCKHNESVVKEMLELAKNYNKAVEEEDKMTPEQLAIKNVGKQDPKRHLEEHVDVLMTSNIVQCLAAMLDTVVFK
HNF4A DNA FP – change in binding of human HNF4 alpha to DNA; P41235; hit rate 0.3% among 360,000; HNF4a-FITC DNA binding, fluorescence polarization, 1 h; activity change, % at 10 µM; in the data active = activity change above about 30%, passing the limit was not always enough
Rpn11 inh conf – Rpn11 inhibition confirmation, single concentration; inhibition, % at 20 µM; AID 602318; shares compounds with Rpn11 inh; hit rate 29% among 1,900; purified human 26S proteasome, Ub4-pepOG fluorescence polarization; proteasome pretreated with epoxomicin
MMP-2 counter-1 – counter-screen for RPN11 inhibitors: inhibition of human MMP-2; shares compounds with Rpn11 inh; recombinant MMP-2, FRET peptide cleavage fluorescence; inhibition, % at 20 µM; hit rate 4% among 1,900;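 note: human MMP-2 activated beforehand with APMA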
Thrombin inh – blocks bovine thrombin, flagging nonselective RPN11 hits; hit rate 13% among 1,900; bovine thrombin cleavage of Ub4-pepOG, fluorescence polarization; inhibition, % at 20 µM; AID 602333; shares compounds with Rpn11 inh;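 active = mean inhibition at least 40% at 20 µM, or signal 3 deviations below plate average, so some actives read negative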;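 note: plate controls were thrombin with DMSO for no effect and buffer wells lacking thrombin for full effect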
Myeloid diff CP1 – myeloid differentiation induction. shares compounds with Myeloid diff 2. ER-HoxA9 myeloid progenitors, GFP/Mac1 double-positive flow. calls only. hit rate 2% among 2,300;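 active = share of green or green-and-red cells above 9 and 9% in run 1 or 4 and 3% in run 2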
GFP autofluor – flagged as fluorescent in myeloid differentiation counter-screen. AID 651707. fluorescence response, % (test concentration not listed). hit rate 7.4% among 2,300. shares compounds with Myeloid diff 2. ER-HoxA9 myeloid progenitors, no estrogen, GFP autofluorescence flow cytometry; vehicle wells 0%, positive control 100%;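 active = over 5% cells positive for green fluorescent reporter, or over 2% positive for both it and APC stain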;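 note: range taken on the double positive population between DMSO and positive control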
CSN5 deneddyl – validation of inhibitors of human CSN-mediated cullin deneddylation; shares compounds with CSN inh; Csn5 deneddylation of SCF-Nedd8OG, fluorescence polarization, 90 min; inhibition, % at 16.6 µM; hit rate 62% among 540; in the data active = inhibition above about 50%;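 note: 0% = DMSO with enzyme and 100% = no enzyme wells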
MMP-2 counter-2 – counter-screen for CSN deneddylation inhibitors: human MMP-2 inhibition; inhibition, % at 16.6 µM; AID 720655; shares compounds with CSN inh; recombinant MMP-2, FRET substrate fluorescence, 60 min; hit rate 33% among 540;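 active = corrected plate-normalized z-score of 5 or more, or -5 or less, or inhibition of 15% or more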;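 note: plate controls were DMSO wells with enzyme for no effect and buffer wells lacking MMP-2 for full effect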
Thrombin counter – thrombin (bovine) inhibition, counter-screen for CSN hits. shares compounds with CSN inh. bovine thrombin cleavage of Ub4-pepOG, fluorescence polarization. inhibition, % at 16.6 µM. hit rate 49% among 540;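 active = inhibition at or above a set limit, with a fluorescence interference ratio between 0.5 and a set maximum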
Active calls of the source: *; i = inactive; ? = inconclusive; . = no result given; + = active, no number. An excerpt weighted towards active compounds, which were near 2.3% of everything screened. Cut-off read from the data, not from the text of the source, unless noted: active = inhibition above about 40%; inactive = the rest.

SMILES | Myeloid diff 2 | TPT1 inh | CSN inh | Rpn11 inh | HNF4A DNA FP | Rpn11 inh conf | MMP-2 counter-1 | Thrombin inh | Myeloid diff CP1 | GFP autofluor | others
Cc1onc(-c2c(Cl)cccc2Cl)c1NC(=O)NNc1c(Cl)cncc1Cl | i | 2 | 3 | 2 | -1 | . | . | . | . | .
COc1ccccc1-n1cnc2c(c1=O)c1nc3ccccc3nc1n2-c1ccc(C)c(C)c1 | i | . | 88* | 54* | 23 | 24 | -23 | 0 | . | . | CSN5 deneddyl=124*;MMP-2 counter-2=9;Thrombin counter=2
COc1ccccc1C(=O)NC(=O)CSc1nncn1C(C)C | i | 3 | 3 | -4 | 3 | . | . | . | . | .
C=CCNc1ncnc2c1ncn2[C@H]1CN(Cc2cccc3ccccc23)C[C@@H](CO)O1 | i | . | -3 | -4 | 1 | . | . | . | . | .
CC1=CC(=C(C#N)C#N)c2ccccc2N1C | i | -3 | -5 | 43* | -6 | 125* | -10 | 56* | i | 2
COc1ccc(-c2cc(NC=O)c3ncc(-c4ccc(C(C)=O)cc4)n3c2)cn1 | . | . | 42* | 55* | 22 | 26 | -9 | 11 | . | . | CSN5 deneddyl=100*;MMP-2 counter-2=5;Thrombin counter=3
CC1=NN(c2nc(N)nc(/C(C#N)=C/c3ccc([N+](=O)[O-])o3)n2)C(C)(C)C1 | ? | . | 42* | 79* | 96* | 4 | 12 | 15 | . | . | CSN5 deneddyl=96*;MMP-2 counter-2=1;Thrombin counter=12
CCNC(=O)CC1SC(=Nc2ccc(C)c([N+](=O)[O-])c2)N(C)C1=O (stereo not drawn) | i | 1 | 1 | -6 | -2 | . | . | . | . | .
CCOC(=O)c1c(NC(=O)C(C)OC(=O)c2ccc(NC(=O)CC#N)cc2)sc2c1CCCC2 (stereo not drawn) | + | 13 | 4 | 53* | 12 | 39 | 5 | 25 | i | 2
CCOC(=O)N1CCN(S(=O)(=O)c2ccc(C(=O)Nc3sc4c(c3C(=O)OC)CCN(C)C4)cc2)CC1 | i | -2 | -1 | 1 | 7 | . | . | . | . | .
CCCc1cc(=O)oc2cc(OCC(=O)Nc3ccc(S(N)(=O)=O)cc3)ccc12 | i | 1 | 104* | + | -34 | 6 | 67* | -10 | . | . | CSN5 deneddyl=-3;MMP-2 counter-2=46*;Thrombin counter=32*
O=C(Nc1ccc(CN2CCCCC2)cc1)Nc1ccc(Br)cc1Cl | i | -1 | -8 | 7 | 1 | . | . | . | . | .
CCN(CC)CCOC(=O)c1ccc(N/C=C(/C#N)c2nc(-c3ccc(OC)cc3)cs2)cc1 | i | 6 | 137* | 59* | 238 | 55* | -144 | 77* | i | 1
O=C(CSc1nc(-c2ccccc2)c(-c2ccccc2)[nH]1)N1CCN(S(=O)(=O)c2ccccc2)CC1 | i | 3 | -5 | + | -5 | -3 | -5 | 6 | . | .
Cc1ccc(S(=O)(=O)N2CCC(C(=O)Nc3ccc(S(=O)(=O)N4CCOCC4)cc3)CC2)cc1 | i | . | -4 | 6 | -2 | . | . | . | . | .
COc1ccc(O)c(/C=N/NC(=O)c2c(C)nnn2-c2nonc2N)c1 | i | -5 | 88* | 171* | 41* | 184* | 21 | 26 | . | . | CSN5 deneddyl=-8;MMP-2 counter-2=33*;Thrombin counter=8
CCN(CC)CCOC(=O)c1ccc(N/C=C(/C#N)c2nc(-c3ccc4c(c3)OCO4)cs2)cc1 | i | 6 | 137* | 86* | 292* | 153* | -152 | 71* | . | . | CSN5 deneddyl=-48;MMP-2 counter-2=-5;Thrombin counter=11
CN1CCN(c2ccc(-c3cc(NC=O)c4ncc(-c5ccc(F)c(Cl)c5)n4c3)cc2)CC1 | + | . | 18 | 48* | 18 | 27 | -8 | 14 | i | 1
O=c1[nH]c2cc3ccccc3cc2nc1-c1nnnn1Cc1ccccc1 | i | . | -1 | . | -2 | . | . | . | . | .
COc1cccc(C(=O)Nc2ccc(F)cc2F)c1 | i | -2 | -4 | 8 | 3 | . | . | . | i | 0
CC(C)C[C@H]1CN(CCCC[C@H]2CNC(=O)C(=O)N2CC2CCCCC2)C(=O)C(=O)N1CC1CCCCC1 | i | . | 7 | . | 0 | . | . | . | . | .
CC1(C(=O)Nc2ccc3c(c2)OCCO3)CN(S(C)(=O)=O)CC(=O)N1CCc1ccccc1F (stereo not drawn) | i | . | -5 | . | 0 | . | . | . | . | .
COc1cc(/C=C2\SC(=S)N(NC(=O)c3ccncc3)C2=O)ccc1O | i | 18 | 39* | 103* | 50* | 73* | 29 | 65* | . | . | CSN5 deneddyl=68*;MMP-2 counter-2=12;Thrombin counter=38*
CN1/C(=C/C=C(C#N)C#N)C(C)(C)c2ccccc21 | i | 13 | -105 | 8 | -96 | . | . | . | . | .
Cc1cccc(N=C2NC(=O)/C(=C/C=C/c3ccco3)S2)c1C | i | 19 | 58* | 65* | -18 | 8 | 47* | 10 | . | . | CSN5 deneddyl=63*;MMP-2 counter-2=18*;Thrombin counter=38*
SMILES | Myeloid diff 2 | TPT1 inh | CSN inh | Rpn11 inh | HNF4A DNA FP | Rpn11 inh conf | MMP-2 counter-1 | Thrombin inh | Myeloid diff CP1 | GFP autofluor | others
Cc1ccc(Cn2c(=O)n(-c3ccccc3)c(=O)c3ccc(C(=O)NCc4ccco4)cc32)cc1 | i | -4 | -5 | -3 | -4 | . | . | . | i | 2
CC1(C(=O)NS(=O)(=O)c2cccc(F)c2)CCN1C(=O)CC1CCCC1 (stereo not drawn) | i | . | 5 | 2 | 2 | . | . | . | . | .
CCN1/C(=C/c2ccc3cc(C)ccc3[n+]2CC)Sc2cc(C)c(C)cc21 | . | . | 50* | 89* | 107* | 75* | -63 | 146* | . | . | CSN5 deneddyl=29;MMP-2 counter-2=7;Thrombin counter=43
CCC(CC)=NNc1cccc([N+](=O)[O-])c1 | i | 3 | 3 | -15 | 1 | . | . | . | . | .
Cn1ccc2cc3c(cc21)CCN3C(=O)Nc1cccnc1 | i | 4 | 102* | 91* | 24 | 23 | -362 | -6 | . | . | CSN5 deneddyl=61*;MMP-2 counter-2=-41*;Thrombin counter=3
COc1ccc(S(=O)(=O)Nc2ccc3c(c2)OCO3)cc1 | i | 1 | 3 | -1 | -3 | . | . | . | . | .
CCCOc1ccc(C(=O)NC(=S)N2CCN(c3cc4c(cc3F)c(=O)c(C(=O)O)cn4CC)CC2)cc1 | + | 0 | -1 | 154* | -6 | -7 | -19 | -10 | i | 3
